For experiment [1], the system named is RD – rhabdomyosarcoma cell line. In words: MTT cytotoxicity, RD cell line. The class given is cell-based. To be noted: 72 h. The method, boiled down:
(§1)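 Cells seeded at 5000 per well in Eagle's MEM with 10% fetal calf serum, 2 mM L-glutamine, penicillin and streptomycin, then pre-incubated 24 h at 37 °C, 5% CO2. A concentration series of test compound in DMSO, with a reference drug, was applied for 72 h. MTT added for 4 h at 37 °C, formazan dissolved in ethanol, OD read at 570 nm. Inhibition calculated against blank and control absorbances.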

In experiment [2] the test system is MDA-MB-231 – human breast cancer cell line. Description: MTT cytotoxicity, MDA-MB-231 cell line. It is filed as cell-based. As to conditions: MDA-MB-231, 72 h, read-out: IC50 MDA-MB-231. The method, boiled down:
as §1

In another experiment the test system is HT-29 cell line. As to conditions: cited from earlier work.
Another experiment concerns SW620 cell line. As to conditions: cited from earlier work.
Setting [3] is: Rhabdomyosarcoma cell, read-out: IC50 RD, MTT, 72 h, mean ± SD.
[4] abbreviates: read-out: IC50 RD, MTT, mean ± SD.

Each structure is given as a SMILES string. Read-outs that look alike come from different tables or passages of the source.

Consider `COc1ccc(C=Nn2c(-c3ccccc3)nc3ccc(Cl)cc3c2=O)cc1OC` [Compound 13, 6-Chloro-3-((3,4-dimethoxybenzylidene)amino)-2-phenyl-4(3H)-quinazolone], for which the 50% inhibitory concentration (IC50) in experiment [1] (setting [3]) was 130 ± 10.4 µM; in experiment [2], 139 ± 4.04 µM.
As for `O=c1[nH]cc(F)c(=O)[nH]1` [fluorouracil], the “inhibitory activity against HT-29” value with HT-29 cell line is given as 34.1%. Further, the “inhibitory activity against SW620” value with SW620 cell line was 57.3%.
For the compound `O=c1c2cc(Cl)ccc2nc(-c2ccccc2)n1N=Cc1ccc(Cl)c(Cl)c1` [Compound 3, 6-Chloro-3-((3,4-dichlorobenzylidene)amino)-2-phenyl-4(3H)-quinazolone], the half-maximal inhibitory concentration (IC50) in experiment [1] (setting [3]) turned out to be 246 ± 24.3 µM; in experiment [2], 91.5 ± 1.47 µM.
The corresponding values for `O=c1c2cc(Cl)ccc2nc(-c2ccccc2)n1N=Cc1ccc([N+](=O)[O-])cc1` [Compound 2, 6-Chloro-3-((4-nitrobenzylidene)amino)-2-phenyl-4(3H)-quinazolone] are 151 ± 2.06 µM and 104 ± 3.63 µM.
Regarding `COc1ccc(C=Nn2c(-c3ccccc3)nc3ccc(Cl)cc3c2=O)cc1O` [Compound 20, 6-Chloro-3-((3-hydroxy-4-methoxybenzylidene)amino)-2-phenyl-4(3H)-quinazolone], the results for the IC50 in experiment [1] (setting [3]) and in experiment [2] were 48.1 ± 3.97 µM and 198 ± 13.3 µM, respectively.
Taken in the same sequence, the figures for `CC(=O)O[C@H]1C(=O)[C@@]2(C)[C@H]([C@H](OC(=O)c3ccccc3)[C@]3(O)C[C@H](OC(=O)[C@H](O)[C@@H](NC(=O)c4ccccc4)c4ccccc4)C(C)=C1C3(C)C)[C@]1(OC(C)=O)CO[C@@H]1C[C@@H]2O` [PTX, paclitaxel, reference compound] were 0.58 ± 0.01 µM and 0.04 ± 0.02 µM.
Taken in the same sequence, the figures for `O=c1c2cc(Cl)ccc2nc(-c2ccccc2)n1N=Cc1ccc(Cl)cc1Cl` [Compound 11, 6-Chloro-3-((2,4-dichlorobenzylidene)amino)-2-phenyl-4(3H)-quinazolone] were 251 ± 25.5 µM and 99.4 ± 1.76 µM.
The corresponding values for `COc1cccc(C=Nn2c(-c3ccccc3)nc3ccc(Cl)cc3c2=O)c1` [Compound 18, 6-Chloro-3-((3-methoxybenzylidene)amino)-2-phenyl-4(3H)-quinazolone] are 84.8 ± 9.35 µM and 329 ± 47.2 µM.
For the compound `O=c1c2cc(Cl)ccc2nc(-c2ccccc2)n1N=Cc1cccc(O)c1` [Compound 9, 6-Chloro-3-((3-hydroxybenzylidene)amino)-2-phenyl-4(3H)-quinazolone], the IC50 in experiment [1] (setting [3]) came out at 254 ± 14.2 µM; in experiment [2] it was 84.4 ± 1.26 µM.
Taken in the same sequence, the figures for `O=c1c2cc(Cl)ccc2nc(-c2ccccc2)n1N=Cc1ccccc1O` [Compound 19, 6-Chloro-3-((2-hydroxybenzylidene)amino)-2-phenyl-4(3H)-quinazolone] were 51.1 ± 0.99 µM and 37.5 ± 0.63 µM.
Taken in the same sequence, the figures for `O=c1c2cc(Cl)ccc2nc(-c2ccccc2)n1N=Cc1cccnc1` [Compound 14, 6-Chloro-2-phenyl-3-((pyridin-3-ylmethylene)amino)-4(3H)-quinazolone] were 136 ± 17 µM and 262 ± 43.9 µM.
As for `O=c1c2cc(Cl)ccc2nc(-c2ccccc2)n1N=Cc1ccccc1` [Compound 21, 3-(Benzylideneamino)-6-chloro-2-phenyl-4(3H)-quinazolone], the IC50 in experiment [1] (setting [3]) was found to be 143 ± 12.7 µM; in experiment [2], 121 ± 9.35 µM.
With `CCOc1ccc(C=Nn2c(-c3ccccc3)nc3ccc(Cl)cc3c2=O)cc1` [Compound 17, 6-Chloro-3-((4-ethoxybenzylidene)amino)-2-phenyl-4(3H)-quinazolone], the IC50 in experiment [1] (setting [3]) was 376 ± 8.08 µM; in experiment [2], 194 ± 8.83 µM.
Taken in the same sequence, the figures for `O=c1c2cc(Cl)ccc2nc(-c2ccccc2)n1N=Cc1ccco1` [Compound 15, 6-Chloro-3-((furan-2-ylmethylene)amino)-2-phenyl-4(3H)-quinazolone] were 38.6 ± 1.07 µM and 56.6 ± 5.37 µM.
The corresponding values for `O=c1c2cc(Cl)ccc2nc(-c2ccccc2)n1N=Cc1ccccc1Cl` [Compound 12, 6-Chloro-3-((2-chlorobenzylidene)amino)-2-phenyl-4(3H)-quinazolinone] are 126 ± 6.2 µM and 321 ± 51.8 µM.
As for `O=c1c2cc(Cl)ccc2nc(-c2ccccc2)n1N=Cc1ccc2c(c1)OCO2` [Compound 6, 3-((Benzo[d][1,3]dioxol-5-ylmethylene)amino)-6-chloro-2-phenyl-4(3H)-quinazolone], the half-maximal inhibitory concentration (IC50) was 50 to 55 µM in experiment [1] (setting [3]), 54.5 ± 0.81 µM in experiment [1] (setting [4]) and 10.6 ± 0.67 µM in experiment [2].
With `O=c1c2cc(Cl)ccc2nc(-c2ccccc2)n1N=Cc1ccc(F)cc1` [Compound 4, 6-Chloro-3-((4-fluorobenzylidene)amino)-2-phenyl-4(3H)-quinazolone], the IC50 in experiment [1] (setting [3]) was 235 ± 8.29 µM; in experiment [2] it was 21.6 ± 1.11 µM.
Taken in the same sequence, the figures for `CCOc1ccc(C=Nn2c(-c3ccccc3)nc3ccc(Cl)cc3c2=O)cc1O` [Compound 10, 6-Chloro-3-((4-ethoxy-3-hydroxybenzylidene)amino)-2-phenyl-4(3H)-quinazolone] were 430 ± 72.9 µM and 85.5 ± 2.32 µM.
The corresponding values for `O=c1c2cc(Cl)ccc2nc(-c2ccccc2)n1N=Cc1c(F)cccc1Cl` [Compound 5, 6-Chloro-3-((2-chloro-6-fluorobenzylidene)amino)-2-phenyl-4(3H)-quinazolone] are 14.7 ± 0.68 µM and 148 ± 5.64 µM.
The corresponding values for `O=c1c2cc(Cl)ccc2nc(-c2ccccc2)n1N=Cc1cccc([N+](=O)[O-])c1` [Compound 16, 6-Chloro-3-((3-nitrobenzylidene)amino)-2-phenyl-4(3H)-quinazolone] are 82.3 ± 1.99 µM and 301 ± 27.1 µM.
On to `O=c1c2cc(Cl)ccc2nc(-c2ccccc2)n1N=Cc1ccc(Br)cc1O` [Compound 7, 3-((4-Bromo-2-hydroxybenzylidene)amino)-6-chloro-2-phenyl-4(3H)-quinazolone], for which the figures for the concentration for half-maximal inhibition (IC50) in experiment [1] (setting [3]), in experiment [1] (setting [4]) and in experiment [2] were 50 to 55 µM, 51.6 ± 1.19 µM and 8.79 ± 0.34 µM, respectively.
Take `CN(C)c1ccc(C=Nn2c(-c3ccccc3)nc3ccc(Cl)cc3c2=O)cc1` [Compound 8, 6-Chloro-3-((4-(dimethylamino)benzylidene)amino)-2-phenyl-4(3H)-quinazolone]: the IC50 in experiment [1] (setting [3]) is 198 ± 18.9 µM; in experiment [2] it was 101 ± 3.75 µM.

The values are drawn from paper PMC12377187 (RSC Advances, 2025).
